The text below walks through data of article PMC7043261 (Pharmacology Research & Perspectives, 2020).

For series [1], the system named is formalin‐induced pain responses in rats. To be noted: ref 34 (Maione et al (2007)); cited from earlier work.
The test system of a further series is catalepsy in rats. Put plainly: Catalepsy. The class given is in vivo. To be noted: rat, cut‐off 90 s.
The subject of the next series is motor coordination. To be noted: ref 17 (Watabiki et al (2017)); cited from earlier work.
The test system of series [2] is spinal nerve ligation‐induced mechanical allodynia. As to conditions: rats; single systemic administration; cited from earlier work.
Series [3] relates to partial sciatic nerve ligation‐induced mechanical allodynia. To be noted: rats; cited from earlier work.
The subject of series [4] is CFA‐induced mechanical allodynia in rats. To be noted: cited from earlier work; for mechanical allodynia on CFA‐induced inflammatory pain: rats.
A further series has as its system catalepsy. As to conditions: ref 13 (Ahn et al (2011)); cited from earlier work.
A further series deals with T1, rat FAAH (Rattus norvegicus, UniProt P97612).
T1 sequence (P97612 1-579): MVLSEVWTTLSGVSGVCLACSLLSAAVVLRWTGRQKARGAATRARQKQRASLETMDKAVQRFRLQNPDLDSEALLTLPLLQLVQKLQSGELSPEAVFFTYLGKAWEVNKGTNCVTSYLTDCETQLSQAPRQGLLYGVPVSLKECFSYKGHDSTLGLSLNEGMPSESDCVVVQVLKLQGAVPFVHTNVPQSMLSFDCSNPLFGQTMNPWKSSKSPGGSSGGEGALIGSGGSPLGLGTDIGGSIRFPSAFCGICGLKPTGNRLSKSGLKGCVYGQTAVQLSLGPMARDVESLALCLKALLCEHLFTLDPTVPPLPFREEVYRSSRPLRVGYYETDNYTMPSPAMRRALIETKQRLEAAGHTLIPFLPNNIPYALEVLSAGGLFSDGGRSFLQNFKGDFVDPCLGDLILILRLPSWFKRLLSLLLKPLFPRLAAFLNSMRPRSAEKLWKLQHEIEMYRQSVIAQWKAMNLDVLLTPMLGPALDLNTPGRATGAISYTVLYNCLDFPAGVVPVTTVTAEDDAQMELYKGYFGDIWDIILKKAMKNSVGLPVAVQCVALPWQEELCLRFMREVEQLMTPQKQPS
Put plainly: FAAH inhibition, rat brain microsomes, AAMCA fluorescence, IC50. The class given is biochemical.

The nature of series [5]: Pharmacokinetic study in rats. To be noted: male, Sprague-Dawley, rat, plasma. The class given is in vivo. In short, it runs like this: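 Male Sprague‐Dawley rats. IV dose: 1 mg/kg in 40% dimethylacetamide/40% PEG400/20% water (1 mL/kg). Oral doses: 0.3, 1, 3 mg/kg as 0.5% HPMC suspension. Serial plasma was obtained by centrifugation (2,150g, 15 min, 4°C), extracted with ethyl acetate by supported‐liquid extraction, and reconstituted in 45% acetonitrile/55% 10 mmol/L ammonium acetate. Analysis by LC‐MS/MS; noncompartmental parameters.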

In series [6] the test system is CCI‐induced mechanical allodynia in rats. Description: CCI‐induced neuropathic pain. The class given is in vivo. To be noted: rat, 4 hours. In short, it runs like this: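 Male Sprague‐Dawley rats. Under anesthesia, the left sciatic nerve was loosely tied with four ligatures at 1 mm intervals; in shams the right nerve was exposed but not ligated. On day 14 after surgery, the test compound (0.5% HPMC suspension) or pregabalin (saline) was given orally at 10 mL/kg 4 h before PWT. PWT was measured by von Frey up‐down method. n=8, mean ± SEM; Steel's or Wilcoxon test.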

For series [7], the target named is T2, human monoacylglycerol lipase (MAGL) (Homo sapiens, UniProt Q99685).
T2 sequence (Q99685 1-303): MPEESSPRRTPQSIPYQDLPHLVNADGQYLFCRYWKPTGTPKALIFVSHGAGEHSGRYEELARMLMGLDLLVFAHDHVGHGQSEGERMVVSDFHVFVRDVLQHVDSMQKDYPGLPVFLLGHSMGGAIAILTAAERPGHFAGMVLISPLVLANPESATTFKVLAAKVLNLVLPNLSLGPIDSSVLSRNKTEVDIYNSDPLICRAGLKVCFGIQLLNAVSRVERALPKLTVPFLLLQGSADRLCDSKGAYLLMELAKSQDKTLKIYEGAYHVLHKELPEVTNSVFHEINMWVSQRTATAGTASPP
Put plainly: MAGL inhibitor screening assay kit. The class given is biochemical. As to conditions: 30 μmol/L.

Series [8] deals with motor coordination in rats. Put plainly: Motor coordination. The class given is in vivo. As to conditions: rat, p.o., cut‐off 200 s. The essentials:
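Male Sprague‐Dawley rats were trained at 20 rpm on 2 consecutive days, up to five trials, until they walked ≥200 s. They were retrained in two sessions on test day; rats reaching the criterion once were used. Time on the rod (cut‐off 200 s) was recorded 1 h after the oral test compound or 2 h after pregabalin. n=10, mean ± SEM; Steel's test.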

Another series deals with 5-HT2B (h) (Homo sapiens, UniProt P41595). Description: Cerep BioPrint profiling and follow-up IC50. The series is classed as binding.
For series [9], the system named is formalin‐induced pain responses in rats. Put plainly: Formalin test. The series is classed as in vivo. As to conditions: rat; for formalin‐induced pain responses, late phase: 10 to 45 minutes; for formalin‐induced pain responses, early phase: 0 to 10 minutes. The essentials: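 Male Wistar rats received oral dosing 1 h before injection: test compound in 0.5% HPMC or pregabalin in saline, 10 mL/kg. Then 0.5% formalin (50 µL) was injected into the left hind‐paw plantar surface. Flinching, licking and biting time was scored manually over 45 min: early phase 0–10 min, late phase 10–45 min. n=6, mean ± SEM; Dunnett's or Student's t‐test.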

The target in another series is PAF (h) (Homo sapiens, UniProt P25105). Put plainly: Cerep BioPrint profiling and follow-up IC50. The class given is binding.
The target in another series is T3, human FAAH (Homo sapiens, UniProt O00519).
T3 sequence (O00519 1-579): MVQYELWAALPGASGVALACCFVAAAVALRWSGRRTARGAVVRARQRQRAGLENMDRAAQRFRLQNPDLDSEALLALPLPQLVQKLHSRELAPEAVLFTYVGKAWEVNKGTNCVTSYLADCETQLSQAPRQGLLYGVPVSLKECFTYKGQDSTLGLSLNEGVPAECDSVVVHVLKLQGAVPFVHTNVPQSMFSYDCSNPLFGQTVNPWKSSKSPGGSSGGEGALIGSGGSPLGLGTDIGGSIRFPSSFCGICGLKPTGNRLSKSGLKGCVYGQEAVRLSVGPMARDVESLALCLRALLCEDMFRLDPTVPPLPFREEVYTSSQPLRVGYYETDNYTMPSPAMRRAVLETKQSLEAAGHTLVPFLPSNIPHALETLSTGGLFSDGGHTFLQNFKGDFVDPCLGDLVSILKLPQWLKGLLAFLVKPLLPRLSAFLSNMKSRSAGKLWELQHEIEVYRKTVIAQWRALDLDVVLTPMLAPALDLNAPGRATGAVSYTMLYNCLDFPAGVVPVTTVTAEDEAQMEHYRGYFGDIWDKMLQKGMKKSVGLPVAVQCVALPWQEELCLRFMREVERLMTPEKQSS
Put plainly: FAAH inhibition, human microsomes. The class given is biochemical.

Series [10] concerns CFA‐induced mechanical allodynia in rats. Description: CFA‐induced inflammatory pain. The series is classed as in vivo. As to conditions: rat, 1 and 4 hours after administration. The essentials: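 Male Sprague‐Dawley rats received 50% CFA intraplantar (0.1 mL, right hind paw). PWT was measured 5 days later by von Frey up‐down method. The test compound (0.5% HPMC suspension) was dosed orally 1 h before PWT. Naproxen (0.5% methylcellulose) was dosed orally 4 h before PWT. Dosing volume 10 mL/kg. n=9, mean ± SEM; Steel's or Wilcoxon test.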

The test system of series [11] is AEA concentrations in rat brain. Put plainly: AEA concentrations in rat brain. The class given is in vivo.
The mark [12] stands for this setting: 30 mg/kg p.o. 1 hour before formalin.

PAF (h), sequence (P25105 whole entry): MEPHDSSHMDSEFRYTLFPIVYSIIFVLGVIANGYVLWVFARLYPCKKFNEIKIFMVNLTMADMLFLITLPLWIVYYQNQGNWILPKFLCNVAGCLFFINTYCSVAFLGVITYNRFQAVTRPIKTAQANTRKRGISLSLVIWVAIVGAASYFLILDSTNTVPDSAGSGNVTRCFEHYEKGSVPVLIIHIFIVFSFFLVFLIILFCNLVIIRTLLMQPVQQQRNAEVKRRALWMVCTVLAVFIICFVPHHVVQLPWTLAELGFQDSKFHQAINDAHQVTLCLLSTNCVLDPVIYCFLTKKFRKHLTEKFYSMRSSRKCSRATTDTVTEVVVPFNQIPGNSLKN
5-HT2B (h), sequence (P41595 whole entry): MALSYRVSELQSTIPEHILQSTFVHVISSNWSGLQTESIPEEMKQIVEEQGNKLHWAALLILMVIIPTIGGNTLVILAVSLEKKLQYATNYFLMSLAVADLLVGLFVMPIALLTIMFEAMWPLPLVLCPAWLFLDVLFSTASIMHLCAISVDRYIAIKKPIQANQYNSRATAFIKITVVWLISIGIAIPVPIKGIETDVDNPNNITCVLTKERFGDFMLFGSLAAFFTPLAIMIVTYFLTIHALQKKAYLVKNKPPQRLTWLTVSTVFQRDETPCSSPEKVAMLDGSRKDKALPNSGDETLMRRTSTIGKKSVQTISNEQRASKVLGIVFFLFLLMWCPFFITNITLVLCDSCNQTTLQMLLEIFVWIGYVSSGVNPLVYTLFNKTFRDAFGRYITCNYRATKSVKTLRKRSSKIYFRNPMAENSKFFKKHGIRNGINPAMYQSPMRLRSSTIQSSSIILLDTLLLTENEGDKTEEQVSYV

Take `CCCCC/C=C\C/C=C\C/C=C\C/C=C\CCCC(=O)NCCc1c[nH]c2ccc(O)cc12` [AA‐5‐HT, N‐arachidonoyl‐serotonin]: the “formalin‐induced pain responses” value in series [1] is given as “significantly decreased formalin‐induced pain responses only in the late phase”.
Consider `CS(=O)(=O)O.Cc1c(C(=O)c2cccc3ccccc23)c2cccc3c2n1[C@H](CN1CCOCC1)CO3` [WIN 55,212‐2, (R)‐(+)‐(2,3; dihydro‐5‐methyl‐3‐(4‐morpholinylmethyl)pyrrolo[1.2.3‐de]‐1,4‐benzoxazin‐6‐yl)‐1‐naphthalenylmethanone mesylate, reference compound], for which the “Duration (s), catalepsy” value was 13 ± 2 s in the series on catalepsy in rats (3 mg/kg, s.c., 1 h) and 77 ± 7 s in the series on catalepsy in rats (3 mg/kg, s.c., 4 h).
In the case of `O=C(Nc1ccccc1)C1CCN(C(=O)Oc2cccnc2)CC1` [ASP8477, 3‐pyridyl 4‐(phenylcarbamoyl)piperidine‐1‐carboxylate], the “effect on motor coordination” value in the series with motor coordination is “did not affect motor coordination up to 30 mg/kg”.
Turning to `NC(=O)c1cccc(-c2cccc(OC(=O)NC3CCCCC3)c2)c1` [URB597, (3'‐(aminocarbonyl)[1,1'‐biphenyl]‐3‐yl)‐cyclohexylcarbamate], in series [2], the “spinal nerve ligation‐induced mechanical allodynia” value is reported as “improved”. Moreover, the “partial sciatic nerve ligation‐induced mechanical allodynia” value in [3] is “had no improvement”.
For the molecule `O=C(Nc1cccnn1)N1CCC(=Cc2cccc(Oc3ccc(C(F)(F)F)cn3)c2)CC1` [PF‐04457845, N‐pyridazin‐3‐yl‐4‐(3‐{[5‐(trifluoromethyl)pyridin‐2‐yl]oxy}benzylidene)piperidine‐1‐carboxamide], in [4], the “mechanical allodynia on CFA‐induced inflammatory pain” value is given as “improved mechanical allodynia”. Moreover, the “minimum effective dose in CFA‐induced inflammatory pain” value in series [4] (ref 13 (Ahn et al (2011))) is 0.1 mg/kg. For the same molecule, the effects on catalepsy result in the series on catalepsy was “no effects on catalepsy up to 100‐fold higher dose”.
Turning to `O=C(Nc1cccnc1)N1CCC(Cc2cccc(Oc3ccc(C(F)(F)F)cn3)c2)CC1` [PF‐3845, N‐3‐pyridinyl‐4‐[[3‐[[5‐(trifluoromethyl)‐2‐pyridinyl]oxy]phenyl]methyl]‐1‐piperidinecarboxamide], in [4], the “mechanical allodynia on CFA‐induced inflammatory pain” value is on record as “improved mechanical allodynia”.
`O=C(Nc1cccnn1)N1CCN([C@@H]2CCOc3cc(C(F)(F)F)ccc32)CC1` [PKM‐833, (R)‐N‐(pyridazin‐3‐yl)‐4‐(7‐(trifluoromethyl)chroman‐4‐yl)piperazine‐1‐carboxamide]: the “Duration (s), catalepsy” value in the series with catalepsy in rats (10 mg/kg, p.o., 1 h) was found to be 0.5 ± 0.1 s; in the series with catalepsy in rats (10 mg/kg, p.o., 4 h) it was 3.7 ± 1.9 s; with catalepsy in rats (30 mg/kg, p.o., 1 h) it was 0.8 ± 0.2 s; with catalepsy in rats (30 mg/kg, p.o., 4 h), 1.0 ± 0.3 s. Besides, the IC50 against rat FAAH was determined as 10 ± 3 nM; against 5-HT2B (h) it was 6400 nM; on PAF (h), 2300 nM; on human FAAH, 8.8 ± 3 nM. The half-life in [5] (iv, 1 mg/kg) is 5.8 h. The molecule further had a bioavailability in series [5] (po) of 41 to 91%. Also, the “mechanical allodynia (PWT), CCI‐induced neuropathic pain” value in series [6] (PKM‐833 30 mg/kg p.o. (3‐30 mg/kg tested)) is “did not attenuate”. For the same molecule, the “inhibition of human MAGL” value in series [7] is “did not inhibit”. Further, the “Duration (s) on rotarod” value in series [8] (10 mg/kg, 1 h) is on record as 200 ± 0 s; in series [8] (30 mg/kg, 1 h), 195 ± 6 s. For the same molecule, the “formalin‐induced pain responses, late phase” value in series [9] (3 mg/kg p.o. 1 hour before formalin) is “significantly reduced”. For the same molecule, in series [9] (0.3‐3 mg/kg p.o. 1 hour before formalin), the “formalin‐induced pain responses, early phase” value was “Neither PKM‐833 nor pregabalin changed”. Also, the “selectivity against other molecular targets” value at human FAAH (FAAH versus 137 other molecular targets) is “more than 200 fold”. The “mechanical allodynia (PWT), CFA‐induced inflammatory pain” value in [10] (0.3 to 3 mg/kg p.o.) is listed as “significantly suppressed”. For the same molecule, the “AEA concentrations in rat brain, time course” value in series [11] (1 mg/kg p.o., 1 to 48 hours before decapitation) was “significantly elevated for 8 hours but not at 24 and 48 hours”. The “AEA concentrations in rat brain, dose dependence” value in series [11] (0.3‐3 mg/kg p.o., 1 hour before decapitation) was “significant effects at doses of 1 and 3 mg/kg”.
As to `CC(C)C[C@H](CN)CC(=O)O` [Pregabalin, 3(S)‐(aminomethyl)‐5‐methylhexanoic acid, reference compound], the “mechanical allodynia (PWT), CCI‐induced neuropathic pain” value in series [6] (pregabalin 30 mg/kg p.o.) was “significantly antagonized”. Further, the “Duration (s) on rotarod” value in series [8] (10 mg/kg, 2 h) amounted to 199 ± 1 s; in series [8] (30 mg/kg, 2 h), 167 ± 14 s. Also, the “formalin‐induced pain responses, early phase” value in series [9] (setting [12]) was “Neither PKM‐833 nor pregabalin changed”. The “formalin‐induced pain responses, late phase” value in series [9] (setting [12]) is listed as “significantly reduced”.
Consider `COc1ccc2cc([C@H](C)C(=O)O)ccc2c1` [Naproxen, (S)‐(+)‐6‐methoxy‐α‐methyl‐2‐naphthaleneacetic acid, reference compound], for which the “mechanical allodynia (PWT), CFA‐induced inflammatory pain” value in series [10] (15 mg/kg p.o.) is “significantly suppressed”.
